By CC50 is commonly meant the concentration at which the toxic effect on the cells reaches its halfway point. A higher CC50 goes with lower toxicity to the cells. The term Kb denotes the affinity of an antagonist, worked out from how it opposes an agonist. By solubility (kinetic) is commonly meant the concentration staying in solution when a stock, usually in DMSO, is diluted into the medium. The term IC50 denotes the concentration at which inhibition is half-maximal.

The text below walks through data of ChEMBL document CHEMBL2407059, “Discovery and characterization of carbamothioylacrylamides as EP2 selective antagonists” (ACS Med Chem Lett, 2013).

For data set [1], the system named is C6. Briefly: Cytotoxicity against rat C6 cells after 48 hrs. In kind it is cell-based. The note with it: c6, 48 h. Put shortly:
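C6G cells are incubated with compound for 48 h, then cell viability is measured and CC50 derived.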

The target of data set [2] is Prostaglandin E2 receptor EP4 subtype (Homo sapiens) (UniProt P35408). Briefly: Antagonist activity at human EP4 receptor overexpressed in rat C6 cells assessed as inhibition of PGE2-induced cAMP accumulation incubated for 10 mins prior to PGE2 addition measured after 40 mins by TR-FRET assay. It is filed as functional, cell-based. (cAMP levels reflect the balance of adenylyl cyclase and phosphodiesterase activity.)

Data set [3] deals with Prostacyclin receptor (Homo sapiens) (UniProt P43119). Briefly: Antagonist activity at human IP receptor overexpressed in rat C6 cells assessed as inhibition of iloprost-induced cAMP accumulation incubated for 10 mins prior to iloprost addition measured after 40 mins by TR-FRET assay. It is filed as functional, cell-based.
The target in data set [4] is T1, Prostaglandin D2 receptor (Homo sapiens) (UniProt Q13258).
T1 sequence (whole entry): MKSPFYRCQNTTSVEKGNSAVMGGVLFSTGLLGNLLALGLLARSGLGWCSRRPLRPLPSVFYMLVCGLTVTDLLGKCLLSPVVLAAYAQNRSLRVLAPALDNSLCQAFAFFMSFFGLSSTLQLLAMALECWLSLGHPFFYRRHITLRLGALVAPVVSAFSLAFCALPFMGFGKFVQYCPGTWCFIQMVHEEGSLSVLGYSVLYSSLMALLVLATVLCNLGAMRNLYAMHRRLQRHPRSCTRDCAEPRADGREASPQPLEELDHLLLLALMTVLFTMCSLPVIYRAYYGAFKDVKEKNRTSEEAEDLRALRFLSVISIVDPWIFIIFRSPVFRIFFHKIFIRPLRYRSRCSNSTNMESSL
The data set is described as follows: Antagonist activity at human DP1 receptor overexpressed in rat C6 cells assessed as inhibition of BW245C-induced cAMP accumulation incubated for 10 mins prior to BW245C addition measured after 40 mins by TR-FRET assay. It is filed as functional, cell-based.

Data set [5] has as its target T2, Prostaglandin E2 receptor EP2 subtype (Homo sapiens, UniProt P43116). Briefly: Competitive antagonist activity at human EP2 receptor overexpressed in rat C6 cells by Schild plot analysis. It is filed as cell-based.
The target in data set [6] is Prostaglandin E2 receptor EP2 subtype (Mus musculus) (UniProt Q62053). Briefly: Inhibition of EP2 receptor-mediated mouse P388D1 macrophage activation assessed as inhibition of butaprost-induced TNF-alpha mRNA expression at 10 uM incubated for 1 hr prior to butaprost-challenge measured after 2 hrs by qRT-PCR analysis. The method, boiled down: (§1)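 P388D1 mouse macrophages pretreated 1 h with 10 μM antagonist or vehicle, then stimulated 2 h with EP2-selective agonist butaprost (10 μM). Inflammatory mediator mRNA quantified by qRT-PCR; n = 3–4, mean ± SEM, one-way ANOVA with post hoc Bonferroni test.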
On the technique in general: Real-time PCR tracks product formation cycle by cycle.

The target is the same in data set [7]. The data set is described as follows: Inhibition of EP2 receptor-mediated mouse P388D1 macrophage activation assessed as inhibition of butaprost-induced IL-23 mRNA expression at 10 uM incubated for 1 hr prior to butaprost-challenge measured after 2 hrs by qRT-PCR analysis. The method, boiled down:
as §1

Data set [8] shares this target. Briefly: Inhibition of EP2 receptor-mediated mouse P388D1 macrophage activation assessed as inhibition of butaprost-induced IL-17 mRNA expression at 10 uM incubated for 1 hr prior to butaprost-challenge measured after 2 hrs by qRT-PCR analysis. Put shortly:
as §1

Data set [9] has the same target. Briefly: Inhibition of EP2 receptor-mediated mouse P388D1 macrophage activation assessed as inhibition of butaprost-induced IL-12 mRNA expression at 10 uM incubated for 1 hr prior to butaprost-challenge measured after 2 hrs by qRT-PCR analysis. Put shortly: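 P388D1 macrophage line pretreated 1 h with test agent at 10 μM or vehicle, then stimulated with the EP2-selective agonist butaprost (10 μM) for 2 h. Inflammatory mediator mRNA quantified by qRT-PCR. n = 3–4, mean ± SEM, one-way ANOVA with post hoc Bonferroni test.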

For data set [10] the target is unchanged. The data set is described as follows: Inhibition of EP2 receptor-mediated mouse P388D1 macrophage activation assessed as inhibition of butaprost-induced IL-6 mRNA expression at 10 uM incubated for 1 hr prior to butaprost-challenge measured after 2 hrs by qRT-PCR analysis. Put shortly: as §1
For data set [11] the target is unchanged. The data set is described as follows: Inhibition of EP2 receptor-mediated mouse P388D1 macrophage activation assessed as inhibition of butaprost-induced IL-1beta mRNA expression at 10 uM incubated for 1 hr prior to butaprost-challenge measured after 2 hrs by qRT-PCR analysis. Put shortly: as §1
The target is the same in data set [12]. The data set is described as follows: Inhibition of EP2 receptor-mediated mouse P388D1 macrophage activation assessed as inhibition of butaprost-induced COX-2 mRNA expression at 10 uM incubated for 1 hr prior to butaprost-challenge measured after 2 hrs by qRT-PCR analysis. Put shortly: as §1
Data set [13] deals with Brain. Briefly: Drug uptake in C57BL/6 mouse brain at 10 mg/kg, ip after 1 hr. It is filed as ADME, organism-based. On the set-up: dose 10 mg/kg, route intraperitoneal. The note with it: in vivo. Put shortly: (§2)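 Female C57BL/6 mice dosed 10 mg/kg by oral gavage or 5 mg/kg i.p. (10 mg/kg i.p. also examined for brain) in vehicle of 10% DMSO, 70% PEG400, 20% sterile water. Brain tissue collected at 1 and 2 h post-dose; brain-to-plasma ratio reported.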

Data set [14] deals with Nucleic Acid. Briefly: Ratio of drug level in brain to plasma in C57BL/6 mouse at 10 mg/kg, ip. Also noted: dose 10 mg/kg, route intraperitoneal. It is filed as ADME, organism-based. Put shortly:
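Female C57BL/6 mice dosed 10 mg/kg i.p. Plasma prepared from blood, and brain tissue collected at 1 h. Brain-to-plasma concentration ratio calculated from the two levels.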

The subject of data set [15] is Brain. The data set is described as follows: Drug uptake in C57BL/6 mouse brain at 5 mg/kg, ip after 1 to 2 hrs. It is filed as ADME, organism-based. On the set-up: dose 5 mg/kg, route intraperitoneal. The note with it: in vivo. The method, boiled down:
as §2

Data set [16] in a line: Plasma concentration in C57BL/6 mouse at 5 mg/kg, ip after 30 mins. In kind it is ADME, organism-based. Also noted: dose 5 mg/kg, route intraperitoneal. The method, boiled down:
(§3)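 Female C57BL/6 mice dosed 10 mg/kg by oral gavage or 5 mg/kg i.p. in 10% DMSO/70% PEG400/20% sterile water. Blood drawn at five time points from 0.5 to 8 h and processed to plasma. Compound concentration in plasma measured; n = 3 mice per time point, mean ± SEM.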

The subject of data set [17] is Brain. Briefly: Drug uptake in C57BL/6 mouse brain at 10 mg/kg, po after 1 to 2 hrs. It is filed as ADME, organism-based. Also noted: dose 10 mg/kg, route oral. The note with it: in vivo. Put shortly: as §2
A short description of data set [18]: Plasma concentration in C57BL/6 mouse at 10 mg/kg, po after 30 mins. In kind it is ADME, organism-based. On the set-up: dose 10 mg/kg, route oral. The method, boiled down: as §3
Data set [19] is described as follows: Metabolic stability in mouse liver microsomes assessed as compound remaining at 1 to 10 uM after 60 mins. In kind it is ADME, Microsome. The note with it: read-out: Stability. Background: Liver microsomes are vesicles of endoplasmic reticulum, rich in cytochrome P450 enzymes.
Data set [20] can be described thus: Metabolic stability in human liver microsomes assessed as compound remaining at 1 to 10 uM after 60 mins. The note with it: read-out: Stability. It is filed as ADME, Microsome.
Data set [21] is described as follows: Aqueous solubility of the compound in PBS buffer at pH 7.0 by nephelometry. It is filed as physicochemical.
A short description of data set [22]: Inhibition of Staphylococcus aureus NadD.
Data set [23] concerns the target Beta-2 adrenergic receptor (Homo sapiens) (UniProt P07550). Briefly: Inhibition of beta2-adrenergic receptor (unknown origin) overexpressed in rat C6G cells up to 40 uM by TR-FRET assay. It is filed as cell-based.
For data set [24], the target named is Prostaglandin E2 receptor EP4 subtype (Homo sapiens) (UniProt P35408). Briefly: Inhibition of human EP4 receptor overexpressed in rat C6G cells up to 40 uM by TR-FRET assay. In kind it is cell-based.
Data set [25] deals with T2, Prostaglandin E2 receptor EP2 subtype. Briefly: Antagonist activity at human EP2 receptor overexpressed in rat C6 cells assessed as inhibition of PGE2-induced cAMP accumulation incubated for 10 mins prior to PGE2 addition measured after 40 mins by TR-FRET assay. In kind it is functional, cell-based.

Molecules are shown by their SMILES. ≈ marks a conversion by molar mass, not a printed value. Calls of active or inactive are those of the source. No cut-off for these calls is given here.

Chain of Prostaglandin E2 receptor EP2 subtype (Mus musculus) (Q62053 whole entry): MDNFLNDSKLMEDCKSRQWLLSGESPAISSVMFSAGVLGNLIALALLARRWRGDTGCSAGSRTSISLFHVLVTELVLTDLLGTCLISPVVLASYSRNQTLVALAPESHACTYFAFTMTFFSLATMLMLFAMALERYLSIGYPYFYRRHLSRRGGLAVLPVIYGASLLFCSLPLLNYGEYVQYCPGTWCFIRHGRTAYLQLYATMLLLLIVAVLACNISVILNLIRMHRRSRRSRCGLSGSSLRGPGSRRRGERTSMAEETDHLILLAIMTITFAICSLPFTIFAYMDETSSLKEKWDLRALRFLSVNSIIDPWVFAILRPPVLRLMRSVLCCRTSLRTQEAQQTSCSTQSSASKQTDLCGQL
Chain of Prostaglandin E2 receptor EP4 subtype (Homo sapiens) (P35408 whole entry): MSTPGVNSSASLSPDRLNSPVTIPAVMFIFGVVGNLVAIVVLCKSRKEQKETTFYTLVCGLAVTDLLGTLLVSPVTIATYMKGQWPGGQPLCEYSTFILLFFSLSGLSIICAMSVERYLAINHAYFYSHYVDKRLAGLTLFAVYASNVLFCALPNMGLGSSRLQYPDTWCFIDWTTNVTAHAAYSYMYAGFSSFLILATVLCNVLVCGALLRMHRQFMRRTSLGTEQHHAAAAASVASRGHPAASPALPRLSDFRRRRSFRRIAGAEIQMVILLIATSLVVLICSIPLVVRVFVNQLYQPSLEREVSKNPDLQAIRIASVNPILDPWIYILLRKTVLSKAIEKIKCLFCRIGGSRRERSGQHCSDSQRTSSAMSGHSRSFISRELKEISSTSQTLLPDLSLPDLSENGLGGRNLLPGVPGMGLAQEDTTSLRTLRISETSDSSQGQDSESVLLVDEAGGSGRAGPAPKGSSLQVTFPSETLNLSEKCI
Chain of Prostacyclin receptor (Homo sapiens) (P43119 whole entry): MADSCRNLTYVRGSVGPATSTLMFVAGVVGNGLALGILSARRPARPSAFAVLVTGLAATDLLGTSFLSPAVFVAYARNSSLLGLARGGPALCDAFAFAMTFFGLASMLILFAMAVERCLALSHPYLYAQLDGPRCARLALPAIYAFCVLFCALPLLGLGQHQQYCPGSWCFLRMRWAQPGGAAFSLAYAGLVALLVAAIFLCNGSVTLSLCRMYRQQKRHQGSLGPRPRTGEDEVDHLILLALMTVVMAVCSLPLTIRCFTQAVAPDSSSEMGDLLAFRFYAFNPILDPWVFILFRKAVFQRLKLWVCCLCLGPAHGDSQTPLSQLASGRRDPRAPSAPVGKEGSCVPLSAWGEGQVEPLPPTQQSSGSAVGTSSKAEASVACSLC
T2 sequence (P43116 whole entry): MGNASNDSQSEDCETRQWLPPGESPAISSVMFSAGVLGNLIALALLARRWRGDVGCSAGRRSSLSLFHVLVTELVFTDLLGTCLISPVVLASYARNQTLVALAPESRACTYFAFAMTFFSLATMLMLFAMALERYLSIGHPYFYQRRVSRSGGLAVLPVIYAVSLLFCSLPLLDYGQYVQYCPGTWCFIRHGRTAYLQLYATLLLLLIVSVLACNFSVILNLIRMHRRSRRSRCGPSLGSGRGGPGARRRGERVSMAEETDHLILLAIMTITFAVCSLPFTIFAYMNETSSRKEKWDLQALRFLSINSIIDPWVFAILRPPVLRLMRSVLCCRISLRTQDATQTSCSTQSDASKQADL
Chain of Beta-2 adrenergic receptor (Homo sapiens) (P07550 whole entry, looked up): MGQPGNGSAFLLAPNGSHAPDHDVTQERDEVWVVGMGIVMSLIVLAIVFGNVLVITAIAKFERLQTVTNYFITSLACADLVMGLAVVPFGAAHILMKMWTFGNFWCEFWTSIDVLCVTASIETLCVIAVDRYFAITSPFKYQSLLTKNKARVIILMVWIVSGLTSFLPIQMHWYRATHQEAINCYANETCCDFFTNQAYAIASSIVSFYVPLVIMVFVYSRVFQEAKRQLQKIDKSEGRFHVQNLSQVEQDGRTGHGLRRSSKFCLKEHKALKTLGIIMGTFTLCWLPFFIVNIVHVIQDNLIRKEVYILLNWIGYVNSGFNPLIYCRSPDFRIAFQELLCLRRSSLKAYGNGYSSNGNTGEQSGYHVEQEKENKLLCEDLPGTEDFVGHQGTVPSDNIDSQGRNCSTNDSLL

The compound `COc1ccc(NS(=O)(=O)c2ccc(NC(=S)NC(=O)/C=C/c3ccc(C)cc3)cc2)nn1` came in with a CC50 in [1] of 150 µM. The Kb is 20.5 µM in data set [2], 0.36 µM in data set [3] and 0.0133 µM in [5]. Further, the KB entry in data set [4] is “inactive”.
In data set [1], `CCc1nnc(NS(=O)(=O)c2ccc(NC(=S)NC(=O)/C=C/c3cccs3)cc2)s1` displayed a CC50 of 330 µM. Further, in data set [3], the Kb stood at 2.26 µM.
Consider `CCc1nnc(NS(=O)(=O)c2ccc(NC(=S)NC(=O)/C=C/c3ccc(OC)cc3)cc2)s1`, for which the CC50 in data set [1] was found to be 365 µM. In addition, the Kb in [2] was 13 µM; in data set [3], 0.36 µM; in data set [4] it was 46.6 µM; in data set [5], 0.0345 µM.
For `COc1cc(NS(=O)(=O)c2ccc(NC(=S)NC(=O)c3sc4cc(F)ccc4c3Cl)cc2)nc(OC)n1`, in [1], the CC50 worked out at 96 µM. In addition, the Kb in data set [2] turned out to be 0.7 µM; in [3], 21 µM; in [4], 8.7 µM; in data set [5] it was 0.108 µM.
Compound `CCc1nnc(NS(=O)(=O)c2ccc(NC(=S)NC(=O)c3ccc(OC)cc3)cc2)s1` registered a CC50 in data set [1] of 186 µM. Also, the Kb turned out to be 1.73 µM in data set [3] and 16.1 µM in data set [4].
As to `CCc1nnc(NS(=O)(=O)c2ccc(NC(=S)NC(=O)/C=C/c3ccccc3)cc2)s1`, the CC50 in data set [1] worked out at 370 µM. For the same compound, the Kb in data set [4] came out at 9.8 µM.
In the case of `COc1cc(NS(=O)(=O)c2ccc(NC(=S)NC(=O)c3cccs3)cc2)nc(OC)n1`, the CC50 in [1] was found to be 258 µM. The figures for the Kb in data set [3] and in [4] were 5.9 µM and 25.2 µM, respectively.
For `CCc1nnc(NS(=O)(=O)c2ccc(NC(=S)NC(=O)/C=C/c3ccc(F)cc3)cc2)s1`, the inhibition result in data set [6], in data set [7], in data set [8], in [9], in [10] and in data set [11] was “Active” in each case. Moreover, the inhibition result in data set [12] was “Active”. For the same compound, the Drug uptake entry was “Active” in [13], “Not Active” in data set [15] and “Not Active” in data set [17]. Also, the BPR in [14] was 0.02. Besides, the concentration at 0.5 h in [16] amounted to 30 µM; in data set [18] it was 12 µM. The remaining at 1 h, up to 10 µM in data set [19] and in [20] was 40% each time. In data set [21], this compound had a solubility (kinetic) of 71 µg/mL (≈ 144 µM). Moreover, in data set [1], the midpoint of cytotoxicity, the CC50, lay at 326 µM. The IC50 in data set [22] worked out at 4.5 µM; in [25], 1.6 µM. The inhibition entry in data set [23] and in data set [24] was “inactive” in each case. Besides, in data set [25], the inhibition result was “Dose-dependent effect”.
`COc1cc(NS(=O)(=O)c2ccc(NC(=S)NC(=O)/C=C/c3ccc(F)cc3)cc2)ncn1`: the remaining at 1 h, up to 10 µM in data set [19] and in data set [20] was 40% throughout. Moreover, half-maximal cytotoxicity in [1] (CC50) was put at 378 µM. The Kb in data set [2] is 18.2 µM. The KB result in [4] was “inactive”.
